Here are results for two compounds from PMC11425819 (ACS Omega, 2024).

Assay [1] deals with H9C2 cells. Kind of assay: Mitochondrial morphology analysis. To be noted: 10 μM, vs H/R alone. Format: cell-based, rat. Summed up: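 H9C2 cells were pretreated 12 h with test compound (10 μM), then given 6 h hypoxia and 4 h reoxygenation in 10% FBS DMEM/F12. Cells were stained with MitoTracker and imaged by laser-scanning microscopy (60× oil). Mitochondria were scored as tubular, intermediate or fragmented. The value is the percentage of cells with intermediate or fragmented mitochondria, from 100 cells per experiment over four independent experiments (SEM).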

For assay [2], the system named is H9C2 cells. The assay is described as follows: mPTP opening. Format: cell-based, rat. To be noted: 10 μM, 12 h pretreatment, H/R, compared with H/R alone, at least four independent experiments. Summed up: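 H9C2 cells were pretreated 12 h with test compound (10 μM), then given 6 h hypoxia alone or H/R; an autophagy inducer (10 μM) served as comparator. Cells were loaded with calcein (2 μM) and CoCl2 (1 mM) in HBSS/Ca2+ for 15 min at 37 °C. Co2+ quenches cytosolic calcein, so retained mitochondrial calcein fluorescence indicates a closed mPTP.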

For `CC1(C)CC(NC(=O)C[P+](c2ccccc2)(c2ccccc2)c2ccccc2)CC(C)(C)N1[O]` [Mito-Tempo], the “fragmented mitochondrial appearance after H/R” value in the assay with H9C2 cells [1] is on record as “attenuated the fragmented mitochondrial appearance”. With `CO[C@H]1C[C@@H]2CC[C@@H](C)[C@@](O)(O2)C(=O)C(=O)N2CCCC[C@H]2C(=O)O[C@H]([C@H](C)C[C@@H]2CC[C@@H](O)[C@H](OC)C2)CC(=O)[C@H](C)/C=C(\C)[C@@H](O)[C@@H](OC)C(=O)[C@H](C)C[C@H](C)/C=C/C=C/C=C/1C` [rapamycin], in the assay with H9C2 cells [2], the “mitochondrial calcein fluorescence (mPTP opening)” value is “considerably higher”.
